Source: PubChem BioAssay
Activity calls are given as the source filed them.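 How the source made its calls, unless noted: active means viability at or below 10% of carrier control in both of two separate runs; inconclusive means viability at or below 10% in only one of the two runs; inactive means the rest.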

Key:
[1] = reduced viability of SK-BR-3 breast cancer cells – cell-based, 24 h, human, pilot screen (AID 572); details: SK-BR-3 viability, CellTiter-Glo luminescence, at 10 µM, stronger effect = lower value;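 further: compound exposure lasted between 18 and 24 h rather than exactly 24 h; 100% = carrier-treated control wells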
[2] = HUVEC growth inhibition – cell-based, human, primary screen (AID 575;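 active means viability at or below 30% in both replicate assays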;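 further: 100% = median of untreated cell wells with 0.1% DMSO on each plate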); details: HUVEC proliferation, CellTiter-Glo luminescence, 72 h; at 10 µM; stronger effect = lower value
Summary of the method: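 Test system: primary human umbilical vein endothelial cells; medium: endothelial basal medium with 2% FBS plus growth supplements; dosing: 10 µM compound only; times: 72 h treatment at 37 °C; signal: CTG luminescence; read-out: % viability relative to median vehicle-well signal on each plate; control set: vehicle and MePR control wells; plate: 384-well, collagen-coated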

[3] = H69AR cell proliferation blockers – human, duplicate replicates, primary screen (AID 580;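 active means viability at or under a set limit in both replicates, limit being median viability minus 3 SD, cut at about 48% in these data, passing the limit was not always enough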;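 further: 100% = mean luminescence of untreated wells and 0% = no signal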); details: H69AR lung tumor cells viability, ATP luminescence, 72 h; at 10 µM; stronger effect = lower value
[4] = MRP1 drug-resistance reversers in H69AR cells – cell-based, doxorubicin co-treatment, pilot screen (AID 601;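 active means viability loss from added drug above about 55%, and viability with drug at most 40%, in both replicates, limit read from the data, passing the limit was not always enough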); details: CellTiter-Glo, 72 h, at 10 µM; for differential viability (reversal): stronger effect = higher value
[5] = yeast transport mutant growth inhibition pilot in 384-well plates, post-Golgi transport modulator project (AID 636; in the data active means inhibition above about 31%); details: absorbance 615 nm, about 18 h, stronger effect = higher value
[6] = growth suppression of yeast trafficking mutant, preliminary HTS, modulators of trafficking downstream of Golgi apparatus project, 1536-format plate, OD 615 nm (AID 637; in the data active means inhibition above about 30%); details: yeast transport mutant growth, absorbance 615 nm, 18 h; stronger effect = higher value
[7] = H69AR cells + 2 uM doxorubicin, measured here: viability with 2 uM doxorubicin, stronger effect = lower value
[8] = H69AR cells, compound alone cytotoxicity

| SMILES | viability [1] | viability [2] | viability [3] | differential viability (reversal) ([4]; H69AR cells + 2 uM doxorubicin) | viability [4, 7] [%] | viability [4, 8] [%] | inhibition [5] | inhibition [6] |
| --- | --- | --- | --- | --- | --- | --- | --- | --- |
| Cc1cc(C)cc(N2C(=O)C3C4C=CC(C4)C3C2=O)c1 (stereo unspecified) | 100% (inactive) | 109% (inactive) | 93% (inactive) | 7.94% (inactive) | 85 | 93 | -3.15% (inactive) | 2.36% (inactive) |
| Cc1c2cnn(CC(=O)N3CCN(c4ncccn4)CC3)c(=O)c2c(C)n1Cc1ccc(F)cc1 | 99% (inactive) | 106% (inactive) | 99.5% (inactive) | 2.37% (inactive) | 97.2 | 99.5 | 5.14% (inactive) | -4.73% (inactive) |
| CC(C(=O)O)c1ccc(-c2ccccc2)c(F)c1 (stereo unspecified) | 94% (inactive) | 81.7% (inactive) | 90.2% (inactive) | -1.62% (inactive) | 91.8 | 90.2 | -1.82% (inactive) | -1.5% (inactive) |
| COc1cccc(C=Nc2ccc3c(c2)OCCO3)c1O | 115% (inactive) | 79.2% (inactive) | 83% (inactive) | -12% (inactive) | 95 | 83 | 1.95% (inactive) | -0.33% (inactive) |
| CCOC(=O)c1sc2cccc(F)c2c1N | 105% (inactive) | 80.8% (inactive) | 88.1% (inactive) | 5.58% (inactive) | 82.5 | 88.1 | -5.45% (inactive) | 6.07% (inactive) |
| Cn1c(C(=O)OCC(=O)NCC2CCCO2)cc2sccc21 (stereo unspecified) | 85% (inactive) | 113% (inactive) | 92.7% (inactive) | 3.19% (inactive) | 89.6 | 92.7 | -9.04% (inactive) | 2.9% (inactive) |
| CCCCOc1ccc(N(CC(=O)NC2CCCC2)C(=O)CCC(=O)Nc2ccccn2)cc1 | 101% (inactive) | 71.7% (inactive) | 69.4% (inactive) | 5% (inactive) | 64.4 | 69.4 | -1.3% (inactive) | 2.95% (inactive) |
| CC1=C(C(=O)Nc2ccccc2C)C2(CCCC2)C(C(N)=O)C(=O)N1 (stereo unspecified) | 114% (inactive) | 81.7% (inactive) | 90% (inactive) | 1.6% (inactive) | 88.4 | 90 | 0.96% (inactive) | 0% (inactive) |
| Cc1ccc2c(c1)nnn2C1CCN(C(=O)NC23CC4CC(CC(C4)C2)C3)CC1 | 72% (inactive) | 102% (inactive) | 92.1% (inactive) | 8.39% (inactive) | 83.7 | 92.1 | -8.08% (inactive) | 0.16% (inactive) |
| CCN1C(=O)C(C(=O)Nc2ccc(OC)cc2)C2CC1(C)Oc1ccccc12 (stereo unspecified) | 80% (inactive) | 110% (inactive) | 86.4% (inactive) | -10% (inactive) | 96.4 | 86.4 | -8.51% (inactive) | -1.64% (inactive) |
| C[C@@H]1C[C@H]2[C@@H]3C[C@H](F)C4=CC(=O)C=C[C@]4(C)[C@@]3(F)[C@@H](O)C[C@]2(C)[C@@]1(O)C(=O)COC(=O)C(C)(C)C | 103% (inactive) | 76.9% (inactive) | 79.5% (inactive) | -7.82% (inactive) | 87.3 | 79.5 | -3.38% (inactive) | -11.3% (inactive) |
| COc1ccccc1N1CCN(C(=O)CSc2nc3ncnc(N)c3[nH]2)CC1 | 110% (inactive) | 96.6% (inactive) | 92.8% (inactive) | 3.56% (inactive) | 89.3 | 92.8 | -4.29% (inactive) | -1.31% (inactive) |
| N#Cc1c(-c2ccc3c(c2)OCO3)csc1N | 96% (inactive) | 83.9% (inactive) | 95.2% (inactive) | 1.51% (inactive) | 93.7 | 95.2 | 3.29% (inactive) | 4.73% (inactive) |
| COc1ccccc1NC(=O)Cc1noc(CSc2cc(C)c3ccccc3n2)n1 | 104% (inactive) | 89.5% (inactive) | 92.5% (inactive) | 11.8% (inactive) | 80.7 | 92.5 | -4.59% (inactive) | 1.64% (inactive) |
| CC(C)Sc1nc(N2CCCC2)c2c(c1C#N)CC(C)(C)OC2 | 90% (inactive) | 71.2% (inactive) | 80.2% (inactive) | 42.7% (inactive) | 37.5 | 80.2 | -2.88% (inactive) | -4.84% (inactive) |
| O=C(NCc1nc2ccccc2[nH]1)c1ccc(Cl)c(S(=O)(=O)N2CCCC2)c1 | 99% (inactive) | 79.2% (inactive) | 96.8% (inactive) | -3.96% (inactive) | 101 | 96.8 | 0.55% (inactive) | -4.35% (inactive) |
| CC(C)OC(=O)c1cccc(C(=O)O)n1 | 110% (inactive) | 91% (inactive) | 96% (inactive) | 1.99% (inactive) | 94.1 | 96 | -1.69% (inactive) | -5.57% (inactive) |
| Cc1cc(C(=O)Nc2c(C)n(C)n(-c3ccccc3)c2=O)c(C)o1 | 71% (inactive) | 105% (inactive) | 110% (inactive) | 11.8% (inactive) | 98.4 | 110 | -8.08% (inactive) | 4.91% (inactive) |
| O=C(COc1ccccc1Cl)NCCCN1CCOCC1 | 98% (inactive) | 86.9% (inactive) | 91.3% (inactive) | -0.6% (inactive) | 91.9 | 91.3 | 3.15% (inactive) | -2.74% (inactive) |

| SMILES | viability [1] | viability [2] | viability [3] | differential viability (reversal) ([4]; H69AR cells + 2 uM doxorubicin) | viability [4, 7] [%] | viability [4, 8] [%] | inhibition [5] | inhibition [6] |
| --- | --- | --- | --- | --- | --- | --- | --- | --- |
| CCCCNc1cc(C(=O)O)cc(S(N)(=O)=O)c1Oc1ccccc1 | 121% (inactive) | 87% (inactive) | 114% (inactive) | 23.6% (inactive) | 90.5 | 114 | -1.56% (inactive) | 7.17% (inactive) |
| COc1cc(NS(=O)(=O)c2ccc(N)cc2)nc(OC)n1 | 109% (inactive) | 80.7% (inactive) | 100% (inactive) | 11.7% (inactive) | 88.4 | 100 | 1.43% (inactive) | 3.83% (inactive) |
| Cc1oncc1C(=O)Nc1ccc(C(F)(F)F)cc1 | 87% (inactive) | 69.8% (inactive) | 97.2% (inactive) | 9.38% (inactive) | 87.8 | 97.2 | -1.69% (inactive) | -0.83% (inactive) |
| CCOC(=O)c1cnc(C(C)(C)C)[nH]c1=O | 106% (inactive) | 102% (inactive) | 95.8% (inactive) | 7.84% (inactive) | 88 | 95.8 | -6.22% (inactive) | -0.91% (inactive) |
| CS(=O)(=O)N1CCc2cc(S(=O)(=O)Nc3ccc4oc5c(c4c3)CCCC5)ccc21 | 76% (inactive) | 43.3% (inactive) | 88.9% (inactive) | -13.8% (inactive) | 103 | 88.9 | -2.47% (inactive) | 0% (inactive) |
| Cc1cc(NC(=O)CCCC(=O)Nc2ccc(F)cc2)no1 | 101% (inactive) | 96.8% (inactive) | 97% (inactive) | -0.445% (inactive) | 97.5 | 97 | -1.56% (inactive) | -1.48% (inactive) |
| CC(C)(C)C(=O)NC1CCN(C(=O)N2CCCC2)CC1 | 93% (inactive) | 102% (inactive) | 94.5% (inactive) | 11.3% (inactive) | 83.2 | 94.5 | -8.24% (inactive) | 2.91% (inactive) |
| Cc1ccc2[nH]c(=O)c(-c3noc(-c4ccncc4)n3)cc2c1 | 104% (inactive) | 113% (inactive) | 98.7% (inactive) | 4.67% (inactive) | 94 | 98.7 | -8.11% (inactive) | 6.18% (inactive) |
| COC(=O)CS(=O)(=O)c1nnc([C@H](Cc2ccccc2)NC(=O)OC(C)(C)C)o1 | 77.5% (inactive) | 3.82% (active) | 1.21% (active) | 0.515% (inactive) | 0.69 | 1.21 | -5.45% (inactive) | -12.3% (inactive) |
| Cc1cc(C)n(-c2nc3c(c(=O)[nH]c(=O)n3C)n2Cc2ccc(F)cc2)n1 | 93% (inactive) | 113% (inactive) | 96.5% (inactive) | 8.69% (inactive) | 87.8 | 96.5 | -4.19% (inactive) | -1.45% (inactive) |
| CCOC(=O)c1ccc(NC(=O)N2CCN(Cc3cccc(F)c3)CC2)cc1 | 91% (inactive) | 105% (inactive) | 84.4% (inactive) | -9.16% (inactive) | 93.6 | 84.4 | -5.21% (inactive) | 0.91% (inactive) |
| CCN(CC(=O)NC1CCS(=O)(=O)C1)C(=O)C(c1ccccc1)c1ccccc1 (stereo unspecified) | 119% (inactive) | 102% (inactive) | 102% (inactive) | 14.2% (inactive) | 88.2 | 102 | -5.14% (inactive) | -2.91% (inactive) |
| CCOc1ncccc1C(=O)Nc1ccc(Cl)cc1 | 92% (inactive) | 91.4% (inactive) | 79.8% (inactive) | -3.41% (inactive) | 83.2 | 79.8 | 1.17% (inactive) | 0.49% (inactive) |
| COc1ccccc1OCc1nc2ccccc2[nH]1 | 69% (inactive) | 88.5% (inactive) | 99.3% (inactive) | -5.04% (inactive) | 104 | 99.3 | -6.16% (inactive) | -0.55% (inactive) |
| Cc1cccc(NC(=O)c2cc(NC(=O)c3ccco3)ccc2Cl)n1 | 101% (inactive) | 77.2% (inactive) | 95.4% (inactive) | 0.16% (inactive) | 95.3 | 95.4 | -1.56% (inactive) | 7.21% (inactive) |
| CCCC(=O)Nc1cnc(NC(=O)c2cccc(F)c2)cc1C | 86% (inactive) | 90.3% (inactive) | 88.7% (inactive) | 6.15% (inactive) | 82.6 | 88.7 | 2.47% (inactive) | 2.95% (inactive) |
| COc1ccc(C)cc1C(=O)CCC(=O)Nc1ccccc1N1CCOCC1 | 90% (inactive) | 54% (inactive) | 1.36% (active) | -1.5% (inactive) | 2.85 | 1.36 | -6.27% (inactive) | 1.31% (inactive) |
| COc1ccc2cnn(-c3ccccc3C)c(=O)c2c1OC | 88% (inactive) | 85.5% (inactive) | 106% (inactive) | -1.29% (inactive) | 108 | 106 | -3.24% (inactive) | 0.55% (inactive) |
